According to ChEMBL document CHEMBL3745678, “Novel β-Carboline/Hydroxamic Acid Hybrids Targeting Both Histone Deacetylase and DNA Display High Anticancer Activity via Regulation of the p53 Signaling Pathway” (J Med Chem, 2015):
Calls of active or inactive are those of the source. The rule behind the calls is not given here.

Legend:
[1] = Upregulation of Bax expression in human HCT116 cells after 48 hrs by western blot analysis; type: functional, cell-based; conditions: HCT-116
Outline: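 HCT116 cells treated 48 h with or without compound. Western blots probed for Bax, Bcl-2, cleaved caspase-3 and PARP. Band intensities relative to β-actin by densitometry; means ± SD from three separate experiments.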

Mus musculus [2] = test: Acute toxicity in ICR mouse assessed as abnormality in drinking at 240 mg/kg, ip measured for 14 days; type: organism-based; conditions: in vivo, 336 h
Outline: (§1)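 Female ICR mice, single intraperitoneal injection at 585.9, 468.8, […], 300 or 240 mg/kg, or vehicle control, n = 10 per group. Deaths counted at 1 h, 4 h, daily on days 1-4 and over days 5-14. Eating, drinking, body weight and activity observed for 14 days, with survival (%) taken on day 14. LD50 calculated from mortality.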

HCT-116 [3] = test: Induction of DNA damage in human HCT116 cells assessed as histone H2AX phosphorylation at S139 at 1 to 5 uM after 12 hrs by western blot analysis; type: functional, cell-based
Outline: (§2)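 DNA-damage marker. HCT116 cells treated 12 h with compound or vehicle. Lysates immunoblotted with anti-H2AX S139ph, and β-actin served as the control. Relative levels were obtained by densitometric scanning; means ± SD of three separate experiments.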

HCT-116 [4] = test: Potency index, ratio of SAHA IC50 to compound IC50 for human HCT116 cells; type: functional
Outline: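 HCT116 cells seeded at 10^4 cells/ml and adhered overnight, then treated 48 h over a concentration series with 0.1% DMSO as control. MTT readout; IC50 derived from inhibition % = (1 − OD treated/OD control) × 100, three independent measurements. Index = SAHA IC50 ÷ compound IC50.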

HCT-116 [5] = test: Selectivity index, ratio of GI50 for rat IEC-18 cells to GI50 for human HCT116 cells; type: functional
Outline: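 HCT116 and rat IEC-18 cells incubated 48 h over a 0–5 µM range. Viability measured by MTT and expressed as % of control. GI50 taken from the inhibition curves; three independent experiments.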

Mus musculus [6] = test: Acute toxicity in ICR mouse assessed as death at 240 mg/kg, ip measured for 14 days; type: organism-based; conditions: in vivo, 336 h; outline: as §1
Mus musculus [7] = test: Acute toxicity in ICR mouse assessed as death at 240 to 300 mg/kg, ip measured after 5 to 14 days; type: organism-based; conditions: in vivo; outline: as §1
HCT-116 [8] = test: Induction of apoptosis in human HCT116 cells after 48 hrs by annexin V-FITC/propidium iodide staining-based flow cytometric analysis; type: functional, cell-based
Outline: (§3)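 HCT116 cells cultured overnight, then exposed in triplicate for 48 h to 0.1, 1.0 or 5.0 µM, SAHA 5.0 µM or vehicle. Stained with FITC-Annexin V/PI for 15 min at room temperature.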

HCT-116 [9] = test: Antitumor activity against human HCT116 cells xenografted in BALB/c mouse assessed as tumor growth inhibition at 45 and 90 mg/kg, ip measured twice per week over 22 days; type: functional, organism-based
[10] = molecular target: Cellular tumor antigen p53 (Homo sapiens) (UniProt P04637); test: Activation of p53 in human HCT116 cell at 0.1 to 5 uM after 12 hrs by western blot analysis; type: cell-based; conditions: HCT-116
Outline: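 HCT116 cells exposed 12 h to compound or vehicle, then lysed on ice in PBS with 1% NP-40, 0.5% deoxycholate, 0.1% SDS and protease inhibitors. Up to 50 µg protein run on SDS-PAGE and immunoblotted for phospho-p53 (Ser15), p53 and p21. Bands quantified by densitometry against β-actin; mean ± SD of three experiments.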

[11] = Antitumor activity against human HCT116 cells xenografted in BALB/c mouse assessed as tumor weight at 90 mg/kg, po measured twice per week over 22 days (reference value: 1.38 +/- 0.13 g); type: functional, HCT-116
Mus musculus [12] = test: Acute toxicity in ICR mouse assessed as abnormal activity at 240 mg/kg, ip measured for 14 days; type: organism-based; conditions: in vivo, 336 h; outline: as §1
[13] = Acute toxicity in ICR mouse assessed as survival rate at 585.9 mg/kg, ip measured on day 14; type: organism-based; conditions: in vivo; outline: as §1
[14] = molecular target: Histone deacetylase (Homo sapiens) (UniProt Q13547+O15379+Q9UBN7+Q92769+Q9UQL6+Q8WUI4+Q9BY41+Q96DB2+P56524+Q9UKV0+Q969S8); test: Inhibition of HDAC in human HCT116 cells assessed as increase in acetyl-histone H3 expression after 48 hrs by immunoblotting analysis; type: cell-based; conditions: HCT-116
Outline: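 HCT116 cells treated 48 h with compound, SAHA or vehicle. Lysates probed by immunoblot for acetyl-histone H3 and acetyl-α-tubulin, with β-actin as loading control. Relative levels by densitometric scanning; means ± SD of three experiments.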

HCT-116 [15] = test: Induction of apoptosis in human HCT116 cells at 1 uM after 48 hrs by annexin V-FITC/propidium iodide staining-based flow cytometric analysis; type: functional; outline: as §3
[16] = Antiproliferative activity against human HCT116 cells assessed as cell viability after 48 hrs by MTT assay; type: functional, cell-based, HCT-116; conditions: Homo sapiens, HCT-116, 48 h
Mus musculus [17] = test: Acute toxicity in ICR mouse assessed as death at 240 to 375 mg/kg, ip measured after 4 hrs; type: organism-based; conditions: in vivo; outline: as §1
HCT-116 [18] = test: Induction of DNA damage in human HCT116 cells assessed as histone H2AX phosphorylation at S139 after 12 hrs by western blot analysis; type: functional, cell-based; outline: as §2
[19] = Antitumor activity against human HCT116 cells xenografted in BALB/c mouse assessed as tumor growth inhibition at 90 mg/kg, po measured twice per week over 22 days; type: functional; conditions: HCT-116, po, 528 h, read-out: TGI
Mus musculus [20] = test: Toxicity in BALB/c mouse xenografted with human HCT116 cells assessed as body weight change at 45 mg/kg, ip measured twice per week over 22 days; type: organism-based, HCT-116; conditions: in vivo, 528 h
[21] = Acute toxicity in ICR mouse assessed as survival rate at 375 mg/kg, ip measured on day 14; type: organism-based; conditions: in vivo; outline: as §1
[22] = Acute toxicity in ICR mouse assessed as survival rate at 468.8 mg/kg, ip measured on day 14; type: organism-based; conditions: in vivo; outline: as §1
Histone deacetylase 1 = Histone deacetylase 1 (Homo sapiens, UniProt Q13547); test: Potency index, ratio of IC50 for SAHA to IC50 for test compound for inhibition of human recombinant HDAC1 using Boc-Lys (Ac)-AMC as substrate after 60 mins by fluorometric analysis
Outline: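 Recombinant human HDAC1 and HDAC8 incubated with compound dilutions plus Boc-Lys(Ac)-AMC at 37 °C for 60 min, then developer for 30 min. Fluorescence read at ex 355/em 460 nm; activity as % of control and IC50 calculated. Ratios formed from these IC50s; three independent experiments.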

Mus musculus [23] = test: Acute toxicity in ICR mouse assessed as body weight change at 240 mg/kg, ip measured for 14 days; type: organism-based; conditions: in vivo, 336 h; outline: as §1

Cellular tumor antigen p53 (Homo sapiens), sequence (P04637 whole entry, looked up): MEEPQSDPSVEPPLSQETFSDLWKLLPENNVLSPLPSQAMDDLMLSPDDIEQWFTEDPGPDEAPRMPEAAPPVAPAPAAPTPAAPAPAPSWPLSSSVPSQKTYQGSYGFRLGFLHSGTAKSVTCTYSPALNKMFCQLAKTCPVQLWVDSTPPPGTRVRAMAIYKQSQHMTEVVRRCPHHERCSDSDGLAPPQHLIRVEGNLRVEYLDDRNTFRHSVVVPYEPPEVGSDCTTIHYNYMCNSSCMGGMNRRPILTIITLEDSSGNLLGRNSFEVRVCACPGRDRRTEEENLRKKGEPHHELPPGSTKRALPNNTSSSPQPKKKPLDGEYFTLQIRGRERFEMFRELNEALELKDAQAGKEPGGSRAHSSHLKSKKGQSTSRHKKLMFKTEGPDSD
Histone deacetylase 1, sequence (Q13547 whole entry): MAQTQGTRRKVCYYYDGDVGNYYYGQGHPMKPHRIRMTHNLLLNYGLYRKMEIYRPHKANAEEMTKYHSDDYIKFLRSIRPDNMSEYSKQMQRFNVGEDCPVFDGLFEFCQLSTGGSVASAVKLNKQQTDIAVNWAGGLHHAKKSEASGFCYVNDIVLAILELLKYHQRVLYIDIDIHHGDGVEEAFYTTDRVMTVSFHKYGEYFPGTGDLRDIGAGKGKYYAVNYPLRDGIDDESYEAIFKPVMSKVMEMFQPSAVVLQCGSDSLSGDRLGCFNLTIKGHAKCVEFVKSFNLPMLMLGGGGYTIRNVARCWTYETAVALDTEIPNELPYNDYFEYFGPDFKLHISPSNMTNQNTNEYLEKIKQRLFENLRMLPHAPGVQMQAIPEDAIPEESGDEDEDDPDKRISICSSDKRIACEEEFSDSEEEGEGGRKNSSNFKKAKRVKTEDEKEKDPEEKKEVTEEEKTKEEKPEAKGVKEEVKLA

For `COc1ccc(-c2nc(NC(=O)NCCCC(=O)NO)cc3c2[nH]c2ccccc23)cc1`, the Activity [1] was “Dose-dependent effect”, the Activity (Mus musculus [2]) was “Non-toxic” and the Activity (HCT-116 [3]) was “Active”. The “Ratio IC50” value (HCT-116 [4]) was 7, the RatioGI50 (HCT-116 [5]) was 5 and the Activity (Mus musculus [6]) was “Non-toxic”. For the same compound, the Activity (Mus musculus [7]) was “Non-toxic”, the Activity (HCT-116 [8]) was “Dose-dependent effect” and the TGI (HCT-116 [9]) was “Active”. The Activity [10] was “Active”, the Activity [11] was 0.53 g and the Activity (Mus musculus [12]) was “Non-toxic”. The survival at 14 day [13] was 30%, the inhibition [14] was “Dose-dependent effect” and the Activity (HCT-116 [15]) was 41.3%. The GI50 [16] was 1.17 µM, the IC50 [16] was 0.83 µM and the Activity (Mus musculus [17]) was “Non-toxic”. For the same compound, the Activity (HCT-116 [18]) was “Dose-dependent effect”, the inhibition in vivo at 90 mg/kg [19] was 61.6% and the Activity (Mus musculus [20]) was “Non-toxic”. The survival at 14 day [21] was 70%, the survival at 14 day [22] was 50% and the Ratio IC50 (Histone deacetylase 1) was 7. For the same compound, the Activity (Mus musculus [23]) was “Non-toxic”.
